Measured values as given in ChEMBL document CHEMBL3877272, “Synthesis and anti-mitotic activity of 6,7-dihydro-4H-isothiazolo[4,5-b]pyridin-5-ones: In vivo and cell-based studies” (Eur J Med Chem, 2017).
Calls of active or inactive are those of the source.

How the values were obtained:
Paracentrotus lividus [1] = assay: Antimitotic activity in sea urchin free-swimming blastulae assessed as microtubule destabilization by measuring embryo spinning exposed 8 to 10 hrs after fertilization measured after 15 mins to 20 hrs; assay type: functional, Blastula
In short: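 Free-swimming P. lividus blastulae just after hatching (8–10 h post-fertilization) from same culture, exposed in seawater to 2-fold decreasing concentrations (DMSO stock diluted in EtOH). Settling to well bottom with rapid spinning around animal-vegetal axis scored by light microscopy over 15 min–20 h. Effective threshold concentration; duplicate measurements.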

Paracentrotus lividus [2] = assay: Antimitotic activity in sea urchin embryo assessed as cleavage arrest exposed 8 to 15 mins after fertilization 45 to 55 mins before first mitotic cycle completion measured at 2.5 to 5.5 hrs post dose; assay type: functional
In short: (§1)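 Paracentrotus lividus eggs, fertilized in filtered seawater, cultured as monolayer (up to 2000 embryos/mL) at room temperature. Exposed 8–15 min post-fertilization to 2-fold decreasing concentrations (DMSO stock diluted in EtOH; final DMSO ≤0.05%, EtOH ≤1%). Cleavage alteration scored at 8-cell, arrest at early blastula stage (2.5–5.5 h). Effective threshold concentration reported; duplicate measurements.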

Paracentrotus lividus [3] = assay: Antimitotic activity in sea urchin embryo assessed as cleavage alteration exposed 8 to 15 mins after fertilization 45 to 55 mins before first mitotic cycle completion measured at 2.5 to 5.5 hrs post dose; assay type: functional; in short: as §1
[4] = Antiproliferative activity against human NCI60 cells at 10 uM after 48 hrs by SRB assay relative to control; assay type: functional; details: NCI60, 48 h, read-out: GI
Paracentrotus lividus [5] = assay: In vivo microtubule destabilizing activity in sea urchin embryo assessed as tuberculate egg formation exposed 8 to 15 mins after fertilization 45 to 55 mins before first mitotic cycle completion measured at 2.5 to 5.5 hrs post dose; assay type: functional
In short: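 Paracentrotus lividus eggs from KCl-induced spawning, fertilized and cultured in filtered seawater at room temperature, up to 2000 embryos/mL. Compounds came from 10 mM DMSO stocks diluted 10-fold in 96% EtOH; tolerated solvent limits were 0.05% DMSO and 1% EtOH. Eggs were exposed to 2-fold decreasing concentrations and scored by light microscopy. The result is the effective threshold concentration, measured in duplicate.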

[6] = Antiproliferative activity against human MDA-MB-435 cells measured after 48 hrs by SRB assay; assay type: functional, cell-based; details: MDA-MB-435, 48 h
[7] = Antiproliferative activity against human MDA-MB-DYT2 cells measured after 96 hrs by Celltiter-Glo assay; assay type: functional, cell-based
In short: (§2)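 Cells plated 24 h, then treated 96 h with 0.1% DMSO or concentrations […]; growth by CellTiter-Glo luminescence, normalized to DMSO control; IC50 from dose–response curves by logistic nonlinear regression; mean of three independent experiments.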

[8] = Antiproliferative activity against human TOV112D cells measured after 96 hrs by Celltiter-Glo assay; assay type: functional, cell-based; in short: as §2
[9] = Antiproliferative activity against human MDA-MB-468 cells measured after 48 hrs by SRB assay; assay type: functional, cell-based; details: MDA-MB-468, 48 h
[10] = Antiproliferative activity against human OVCAR8 cells measured after 3 to 4 days by Celltiter-Glo luminescent cell viability assay; assay type: functional; details: OVCAR-8
[11] = Antiproliferative activity against human Caov3 cells measured after 96 hrs by Celltiter-Glo assay; assay type: functional, cell-based; details: Caov-3, 96 h; in short: as §2
[12] = Antiproliferative activity against human NCI/ADR-RES cells measured after 3 to 4 days by Celltiter-Glo luminescent cell viability assay; assay type: functional
[13] = Antiproliferative activity against human NCI60 cells measured after 48 hrs by SRB assay; assay type: functional; details: NCI60, 48 h
[14] = Antiproliferative activity against human MDA-MB-231 cells measured after 96 hrs by Celltiter-Glo assay; assay type: functional, cell-based; details: MDA-MB-231, 96 h; in short: as §2
[15] = Antiproliferative activity against human MDA-MB-435 cells measured after 96 hrs by Celltiter-Glo assay; assay type: functional, cell-based; details: MDA-MB-435, 96 h; in short: as §2
[16] = Solubility in seawater assessed as micro-crystal formation at 4 uM by light microscopy; assay type: physicochemical
In short: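 Compound from 10 mM DMSO stock diluted 10-fold in 96% EtOH, added to seawater with sea urchin embryos; microcrystal formation checked by light microscopy.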

[17] = Antiproliferative activity against human MDA-MB-468 cells measured after 96 hrs by Celltiter-Glo assay; assay type: functional, cell-based; details: MDA-MB-468, 96 h; in short: as §2
[18] = Antiproliferative activity against human NCI-H1975 cells measured after 96 hrs by Celltiter-Glo assay; assay type: functional, cell-based; details: NCI-H1975, 96 h; in short: as §2
Paracentrotus lividus [19] = assay: Antimitotic activity in early pluteus stage of sea urchin embryo assessed as growth inhibition of skeletal spicules at 1 uM; assay type: functional, tissue-based; details: Spicule
In short: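 P. lividus embryos (gametes by intracoelomic 0.5 M KCl, fertilized in filtered seawater, room temperature, paddle agitation 60 rpm); compound from 10 mM DMSO stock diluted 10-fold in 96% EtOH; growth of skeletal spicules scored by light microscopy at early pluteus stage.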

SMILES	EC (Paracentrotus lividus [1]) [µM]	EC (Paracentrotus lividus [2]) [µM]	EC (Paracentrotus lividus [3]) [µM]	inhibition of growth at 10 µM [4] [%]	also measured
COc1cc(C2CC(=O)Nc3c(-c4ccc(Cl)cc4)nsc32)c(OC)c2c1OCO2 (centres undefined)	>4	>4	>4	7.66	–
COc1cc(C2CC(=O)Nc3c(-c4ccccc4)nsc32)cc2c1OCO2 (centres undefined)	>4	>4	4	4.6	–
COc1cccc(C2CC(=O)Nc3c(-c4ccc(F)cc4)nsc32)c1 (centres undefined)	>4	4	1	15.1	Activity (Paracentrotus lividus [5]): Active
O=C1CC(c2ccsc2)c2snc(-c3ccc(Cl)cc3)c2N1 (centres undefined)	0.2	0.1	0.01	–	IC50 [6]: 260 nM; IC50 [7]: > 2000 nM; IC50 [8]: 1150 nM; IC50 [9]: 291 nM; GI50 [10]: 3010 nM; IC50 [11]: 1080 nM; GI50 [12]: 364 nM; GI50 [13]: 1510 nM; IC50 [14]: 1630 nM; IC50 [15]: 628 nM
COc1ccc(C2CC(=O)Nc3c(-c4cccc(F)c4)nsc32)cc1 (centres undefined)	>4	>4	2	5.3	–
O=C1CC(c2cccc(Cl)c2)c2snc(-c3ccc(F)cc3)c2N1 (centres undefined)	>4	4	1	15.6	–
COc1cccc(C2CC(=O)Nc3c(-c4cccc(F)c4)nsc32)c1 (centres undefined)	>4	1 to 4	0.5	9.4	solubility [16]: Insoluble
COc1cc(C2CC(=O)Nc3c(-c4ccccc4)nsc32)c(OC)c2c1OCO2 (centres undefined)	>4	>4	>4	–	–
O=C1CC(c2ccc3c(c2)OCO3)c2snc(-c3ccc(F)cc3)c2N1 (centres undefined)	>4	>4	1	11.7	–
COc1ccc(-c2nsc3c2NC(=O)CC3c2cc(OC)c3c(c2OC)OCO3)cc1 (centres undefined)	1	0.2	0.05	–	–
O=C1CC(c2cccc(Cl)c2)c2snc(-c3cccc(F)c3)c2N1 (centres undefined)	>4	4	1	–	–
O=C1CC(c2ccsc2)c2snc(-c3cccc(F)c3)c2N1 (centres undefined)	2	0.5	0.05	7.8	–
O=C1CC(c2ccc(F)cc2)c2snc(-c3ccc(F)cc3)c2N1 (centres undefined)	>4	4	1	4.2	solubility [16]: Insoluble
COc1ccc(-c2nsc3c2NC(=O)CC3c2ccc(F)cc2)cc1 (centres undefined)	0.1	0.05	0.01	–	IC50 [6]: 440 nM; IC50 [17]: 1850 nM; IC50 [7]: > 2000 nM; IC50 [8]: > 2000 nM; IC50 [9]: 2350 nM; GI50 [10]: 4010 nM; IC50 [11]: > 2000 nM; GI50 [12]: 2110 nM; GI50 [13]: 3020 nM; IC50 [14]: > 2000 nM; IC50 [18]: > 2000 nM; IC50 [15]: 1820 nM
COc1cc(C2CC(=O)Nc3c(-c4ccc(Cl)cc4)nsc32)cc2c1OCO2 (centres undefined)	>4	>4	2	17.8	solubility [16]: Insoluble
COc1ccc(-c2nsc3c2NC(=O)CC3c2ccc3c(c2)OCCO3)cc1 (centres undefined)	0.5	0.05	0.01	–	IC50 [6]: 247 nM; IC50 [17]: 451 nM; IC50 [7]: 1360 nM; IC50 [8]: 659 nM; IC50 [9]: 328 nM; GI50 [10]: 1410 nM; IC50 [11]: 833 nM; GI50 [12]: 367 nM; GI50 [13]: 933 nM; IC50 [14]: 1710 nM; IC50 [18]: 1240 nM; IC50 [15]: 349 nM
COc1ccc(-c2nsc3c2NC(=O)CC3c2cccc(F)c2)cc1 (centres undefined)	0.2	0.05	0.01	–	IC50 [6]: 827 nM; IC50 [17]: 1410 nM; IC50 [7]: > 2000 nM; IC50 [8]: > 2000 nM; IC50 [9]: 1940 nM; GI50 [10]: 7540 nM; IC50 [11]: > 2000 nM; GI50 [12]: 2960 nM; GI50 [13]: 4900 nM; IC50 [14]: > 2000 nM; IC50 [18]: > 2000 nM; IC50 [15]: 1410 nM

SMILES	EC (Paracentrotus lividus [1]) [µM]	EC (Paracentrotus lividus [2]) [µM]	EC (Paracentrotus lividus [3]) [µM]	inhibition of growth at 10 µM [4] [%]	also measured
COc1ccc(-c2nsc3c2NC(=O)CC3c2cccc(Cl)c2)cc1 (centres undefined)	0.1	0.1	0.01	–	IC50 [6]: 749 nM; IC50 [17]: 752 nM; IC50 [7]: > 2000 nM; IC50 [8]: 1270 nM; IC50 [9]: 174 nM; GI50 [10]: 2920 nM; IC50 [11]: 1300 nM; GI50 [12]: 562 nM; GI50 [13]: 1740 nM; IC50 [14]: 1620 nM; IC50 [18]: > 2000 nM; IC50 [15]: 792 nM
COc1ccc(-c2nsc3c2NC(=O)CC3c2ccc(Cl)cc2)cc1 (centres undefined)	1	0.2	0.1	15.7	–
COc1cc(C2CC(=O)Nc3c(-c4cccc(F)c4)nsc32)cc2c1OCO2 (centres undefined)	>4	>4	4	4.4	–
O=C1CC(c2ccsc2)c2snc(-c3ccc(F)cc3)c2N1 (centres undefined)	4	0.2	0.05	–	–
O=C1CC(c2ccc3c(c2)OCO3)c2snc(-c3cccc(F)c3)c2N1 (centres undefined)	>4	4	1	5.2	–
O=C1CC(c2ccc(Cl)cc2)c2snc(-c3cccc(F)c3)c2N1 (centres undefined)	>4	>4	>4	16.5	solubility [16]: Insoluble
COc1ccc(C2CC(=O)Nc3c(-c4ccc(F)cc4)nsc32)cc1 (centres undefined)	>4	>4	2	6.2	–
COc1cc(C2CC(=O)Nc3c(-c4ccc(F)cc4)nsc32)c(OC)c2c1OCO2 (centres undefined)	>4	>4	>4	–	Activity (Paracentrotus lividus [19]): Active
COc1cc(C2CC(=O)Nc3c(-c4cccc(F)c4)nsc32)c(OC)c2c1OCO2 (centres undefined)	>4	>4	>4	–	–
COc1ccc(-c2nsc3c2NC(=O)CC3c2cc(OC)c(O)c(O)c2OC)cc1 (centres undefined)	>5	2	1	–	–
O=C1CC(c2ccc(F)cc2)c2snc(-c3cccc(F)c3)c2N1 (centres undefined)	>4	4	1	–	Activity (Paracentrotus lividus [5]): Active
COc1ccc(-c2nsc3c2NC(=O)CC3c2cccc(Cl)c2)cc1OC (centres undefined)	>4	>4	2	14	–
COc1cc(C2CC(=O)Nc3c(-c4ccccc4)nsc32)c(OC)c(O)c1O (centres undefined)	>4	>4	>4	–	–
COc1ccc(/C=C\c2cc(OC)c(OC)c(OC)c2)cc1OP(=O)([O-])[O-].[Na+].[Na+] [FOSBRETABULIN DISODIUM]	0.05	0.01	0.005	–	IC50 [7]: 60 nM; IC50 [8]: 30.9 nM; IC50 [11]: 13.1 nM; GI50 [13]: 1.7 nM; IC50 [14]: 173 nM; IC50 [15]: 8.75 nM
O=C1CC(c2cccc(F)c2)c2snc(-c3cccc(F)c3)c2N1 (centres undefined)	>4	>4	1	6.4	–
COc1ccc(-c2nsc3c2NC(=O)CC3c2cc3c(c(OC)c2OC)OCO3)cc1 (centres undefined)	>5	2	0.2	26.9	Activity (Paracentrotus lividus [5]): Active
